Our source for the cytotoxicity values is ChEMBL document CHEMBL4513216, “Probing the Open Global Health Chemical Diversity Library for Multistage-Active Starting Points for Next-Generation Antimalarials” (ACS Infect Dis, 2020).

The series can be described thus: Toxicity liver stage against HepG2, at 10uM. Format: cell-based. The arrangement: test concentration 10 uM, cell line HepG2-A16-CD81EGFP. Conditions: human, HepG2-A16-CD81EGFP cells; read-out: INHIBITION
The method, boiled down:
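Uninfected HepG2-A16-CD81EGFP cells, 3 × 10^3 per well, 1536-well, plated on prespotted compound at 10 μM final, parasite-free screening media added to match infected plates; puromycin 10 μM positive, DMSO 0.5% negative; run in parallel with 48 h PbLuc assay at 37 °C, 5% CO2; viability by CellTiter-Glo luminescence, normalized to controls.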
On to `O=C(N1CCOCC1)N1CCOC[C@H](Oc2ccc(C(F)(F)F)cc2)C1`, for which the cytotoxicity at 10 µM is 1.27%. On to `COc1ccc(-c2noc([C@@H]3C[C@@H](O)CN3C3CCCCC3)n2)cc1`, for which the cytotoxicity at 10 µM was 3.25%.

With `CC(C)COC(=O)N1[C@@H](c2ccco2)[C@@H](CO)C[C@]12CCCCNC2=O`, the cytotoxicity at 10 µM was 1.19%. To `COCCn1ccc2ccc(C(=O)N3CCN(C(C)=O)CC3)cc21` belongs -8.6%. In the case of `CC(C)CS(=O)(=O)Nc1ccc2c(c1)OCC(C)(C)C(=O)N2C`, the cytotoxicity at 10 µM was -0.123%. To `COCC(C)NC(=O)c1nnn(-c2ccc(Br)cc2)n1` (centres undefined) belongs -0.712%; to `CCOC(=O)C1CN(S(C)(=O)=O)Cc2ncn(CC)c21` (centres undefined), 6.74%. With `Cc1noc([C@]23COC[C@H]2CN(S(C)(=O)=O)C3)n1`, the cytotoxicity at 10 µM amounted to 10.4%. To `Cc1cncc(C(=O)N2CCc3ncc(Cn4cccn4)n3CC2)c1` belongs 14.3%; to `O=C(NC1CC1)N1CCOCC2(C1)CN(c1ccccc1)C(=O)CO2` (centres undefined), -1.37%; to `CC1=N[C@@]2(CC[C@@H]3CN(C(=O)NCC(C)C)C[C@@H]32)C(=O)N1CC(C)C`, 2.68%. As to `Cc1nn(C)c2c(N3CCN(C(=O)C(C)C)CC3)ncnc12`, the cytotoxicity at 10 µM was found to be 6.78%. As to `CCc1cc(C(F)(F)F)n2nc(C3CCCN3C(=O)COC)cc2n1` (centres undefined), the cytotoxicity at 10 µM stood at 3.01%. `Cc1cccc(CS(=O)(=O)Cc2ccn(C)c(=O)c2)c1`: the cytotoxicity at 10 µM amounted to 2.29%. To `CCS(=O)(=O)NC1CCCN(c2cc(C)ccc2F)C1=O` (centres undefined) belongs 3.07%. In the case of `CCC1CCCCN1S(=O)(=O)c1c(C)noc1C` (centres undefined), the cytotoxicity at 10 µM was -9.35%. Regarding `Cc1c(F)cccc1S(=O)(=O)Nc1noc(C(C)C)n1`, the cytotoxicity at 10 µM came out at 7.21%.

`CC(=O)NCc1ccc(S(=O)(=O)NC(=O)c2ccc3c(c2)COC3)s1`: the cytotoxicity at 10 µM was -1.8%. The figure for `Cc1nn(C)c2ncc(NC(=O)N(C)Cc3cc(Cl)cn3C)cc12` is 2.73%; for `CCC(C)C(=O)N(CC(=O)OC)c1cccc(C)n1` (centres undefined) it is -4.31%. Regarding `CC(Cn1cccn1)NC(=O)CCc1nc(C(C)(C)C)no1` (centres undefined), the cytotoxicity at 10 µM was determined as 14.5%.

Turning to `O=C(COc1ccc2c(c1)OCC2O)NCc1ccco1` (centres undefined), the cytotoxicity at 10 µM is 0.878%. With `CCOc1ccc(NC(=O)NCCS(=O)(=O)CC)cc1C`, the cytotoxicity at 10 µM is -3%.

Consider `Cc1ccc2c(c1)CCC2NC(=O)N1CCC(C(N)=O)CC1` (centres undefined), for which the cytotoxicity at 10 µM was -4.83%. With `CCOCCc1nc(-c2cnn3c(C)cc(C)nc23)no1`, the cytotoxicity at 10 µM is 3.53%. To `CC(SCC(=O)NCCC#N)c1ccc(Cl)cc1` (centres undefined) belongs 10.6%; to `O=C1CC(N(C(=O)c2ccc(Oc3ccccc3)cc2)C2CC2)C(=O)N1` (centres undefined), -2.94%; to `CN(CCCNS(=O)(=O)N1CCC2(CC1)OCCO2)c1ccccc1`, 9.13%. On to `COc1c(CNCc2ccccc2CN2CCOCC2)c(C)nn1C`, for which the cytotoxicity at 10 µM is -0.686%.

Take `Cn1nnc(C2(NC(=O)c3ccccc3)CCCC2)n1`: the cytotoxicity at 10 µM was -10.5%. Regarding `Cc1cc(C(=O)N(CCN(C)C)Cc2ccc(Cl)cc2)no1`, the cytotoxicity at 10 µM is 0.242%. In the case of `Cc1cnc(NC(=O)NC(CCO)c2cccs2)s1` (centres undefined), the cytotoxicity at 10 µM turned out to be 5.53%. Turning to `Cc1cccc(OCCC(=O)N(C)CC(C)C#N)c1C` (centres undefined), the cytotoxicity at 10 µM was -0.555%. For the molecule `O=C(NS(=O)(=O)c1ccc2c(c1)CCC2)C1COCCO1` (centres undefined), the cytotoxicity at 10 µM was determined as 10.4%.

Take `Fc1cccc(NCc2ncc[nH]2)c1`: the cytotoxicity at 10 µM was -9.16%.

Consider `Cc1cc(C(=O)N2CCN(c3ccncc3Cl)CC2)n(C)n1`, for which the cytotoxicity at 10 µM was -9.1%. As to `CN(CCc1ccccn1)C(=O)C(O)c1cc(Cl)cc(Cl)c1` (centres undefined), the cytotoxicity at 10 µM is -5.68%. `O=C(CCn1ccc2ccccc21)Nc1ccnn1CC1CCOC1` (centres undefined): the cytotoxicity at 10 µM turned out to be 2.56%. Turning to `COc1ncccc1CNC(=O)C1CC(=O)N(C)C1` (centres undefined), the cytotoxicity at 10 µM is -14.6%. On to `Cc1ccc(C)c2c(C)c(C(=O)NCCC(=O)N3CCOCC3)oc12`, for which the cytotoxicity at 10 µM is 1.04%. On to `CC(C)C(=O)N1CCCN(C(=O)NC2CCc3ccccc3C2)CC1` (centres undefined), for which the cytotoxicity at 10 µM is -7.33%. `CC(C)c1noc(CS(=O)(=O)CC(=O)NCc2ccccc2)n1`: the cytotoxicity at 10 µM is -10.5%.

Take `CCN1CCC(CNCc2cc(OC)ccc2OC)C1` (centres undefined): the cytotoxicity at 10 µM was -2%.

As to `Cc1cc(F)ccc1CN1CCCC2(C1)OCCO2`, the cytotoxicity at 10 µM is -11.8%. With `CCOC[C@@]12CCC[C@@H]1CN(C(=O)COc1ccccc1OC)C2`, the cytotoxicity at 10 µM was -106%. With `Cc1ccc(C(=O)N2C[C@@H](N3CCN(C)CC3)[C@H]3OCCC[C@H]32)cn1`, the cytotoxicity at 10 µM is -113%. To `Cc1nnc([C@@]23CCO[C@@H]2CCN(Cc2scnc2C)C3)o1` belongs -111%. With `O=C(NC[C@]12COC[C@H]1CN(Cc1cccc(F)c1)C2)c1ccco1`, the cytotoxicity at 10 µM is -66.7%.

Take `CN1C(=O)CC(c2cnn(C)c2)C12CCN(C(=O)c1ccco1)CC2` (centres undefined): the cytotoxicity at 10 µM is -75.5%. `CC(C)NC(=O)c1ccc2nnc(C3CCN(S(C)(=O)=O)C3)n2c1` (centres undefined): the cytotoxicity at 10 µM turned out to be 3.5%. Turning to `Cc1ccc(C(=O)N2C[C@@H](OCc3cccnc3)[C@H]3OCCC[C@H]32)o1`, the cytotoxicity at 10 µM stood at 4.74%. Turning to `O=S1(=O)C[C@@H]2[C@H](C1)N(Cc1ncc[nH]1)CCN2C/C=C/c1ccccc1`, the cytotoxicity at 10 µM was determined as 11.2%. `CCn1nc(C)c(C(C)NC(=O)c2cnc(N(C)C)nc2C)c1C` (centres undefined): the cytotoxicity at 10 µM is 5.19%. As to `CC(C(=O)N1CCn2cncc2C1)N1C[C@@H](C)O[C@@H](C)C1` (some centres undefined), the cytotoxicity at 10 µM is 3.13%. Take `CCc1nc(C)c(C(=O)N(C)Cc2cnc3ccccn23)o1`: the cytotoxicity at 10 µM is -1.94%. In the case of `CCCS(=O)(=O)N1CCC2(CCC(=O)N(CCc3cccnc3)C2)CC1`, the cytotoxicity at 10 µM is -4.92%. Regarding `Cc1ncsc1CCN(C)Cc1cc2n(n1)CCN(Cc1ncc[nH]1)C2`, the cytotoxicity at 10 µM is -22.2%. `O=C(c1ccc(-c2cn[nH]c2)nc1)N1CCC(N2CCOCC2)CC1`: the cytotoxicity at 10 µM was found to be 1.38%. With `Cc1nnsc1C(=O)N(C)Cc1nc(-c2ccccn2)no1`, the cytotoxicity at 10 µM was 1.89%. With `CC(C)(C)c1ncc(C(=O)N2CCC(N3CCSCC3)CC2)c(O)n1`, the cytotoxicity at 10 µM stood at 0.382%. For `CN1CCC(N2CCCC(C(=O)N3Cc4ccccc4C3)C2)CC1` (centres undefined), the cytotoxicity at 10 µM was determined as 5.19%. With `Cc1[nH]c(=O)[nH]c(=O)c1CC(=O)N1CCC(Oc2ccc(F)cc2)CC1`, the cytotoxicity at 10 µM was found to be 4.42%. Take `CC(O)c1cn(C2CCN(C(=O)C3(C)CCCCC3)CC2)nn1` (centres undefined): the cytotoxicity at 10 µM was -7.11%.

Regarding `COCC1CCN(S(=O)(=O)c2ccc(C(=O)NCC(F)F)cc2)C1` (centres undefined), the cytotoxicity at 10 µM was 6.95%. For the molecule `c1cc(-c2cn[nH]c2)ccc1CN1CCCCC1`, the cytotoxicity at 10 µM was 1.58%. To `OCCC1CN(c2ncnc3[nH]cnc23)CCN1Cc1ccccc1F` (centres undefined) belongs 17%; to `CCc1c(C)nc(C)nc1N1C[C@@H](CN(CC)CCO)[C@@H](CO)C1`, 1.5%. On to `O=C(CC1CCc2ccccc21)NC1(C(=O)O)CCCC1` (centres undefined), for which the cytotoxicity at 10 µM is -11.9%. With `O=C(O)[C@]12CCCN(Cc3nccs3)[C@@H]1CCN(c1cnccn1)C2`, the cytotoxicity at 10 µM was -0.911%. For the molecule `Cn1cc(Cl)c(CN2CCn3nc(C(=O)Nc4ccccc4)cc3C2)n1`, the cytotoxicity at 10 µM is -2.8%.

For the molecule `CCN1CC2(CCC1=O)CCN(CCOc1ccc(F)cc1)CC2`, the cytotoxicity at 10 µM came out at 4.19%. In the case of `CCC(CO)N(Cc1ccco1)C(=O)c1cccc(C)c1O` (centres undefined), the cytotoxicity at 10 µM stood at 0.126%. Take `CCn1nc(CNC(=O)C2CCCN(C(=O)COC)C2)c2ccccc21` (centres undefined): the cytotoxicity at 10 µM is -1.29%. `Cc1nccnc1N1Cc2cnc(CC(C)C)nc2C1`: the cytotoxicity at 10 µM was 1.81%.

Regarding `CCc1c(C)nn(C)c1NC(=O)N1CCCOC(Cn2cccn2)C1` (centres undefined), the cytotoxicity at 10 µM is -8.14%.

In the case of `COc1ccc(OC)c(C(O)CNC(=O)Nc2cc(C)nn2C)c1` (centres undefined), the cytotoxicity at 10 µM was -9.86%. `CC(=O)N1CCCCCC1C1CCN(c2ncccc2C#N)CC1` (centres undefined): the cytotoxicity at 10 µM is -7.13%.

With `Cc1nn(C)c(C)c1CC(=O)N1CCCN(c2cccnn2)CC1`, the cytotoxicity at 10 µM is -2.1%. For the molecule `Cc1nc(C)n(CC2CN(Cc3cccc(C#N)c3)CCO2)n1` (centres undefined), the cytotoxicity at 10 µM was -10.3%. For the molecule `O=C(NCc1csc(Br)c1)c1ccc(=O)[nH]n1`, the cytotoxicity at 10 µM amounted to 1.66%. To `COCCOc1ccc(NC(=O)N2CCCC2c2ccncc2)cn1` (centres undefined) belongs -3.49%; to `Cc1nc2ccccc2nc1CN(C)CC1CCCN1c1cccnn1` (centres undefined), 7.17%. `COc1cc(CNCc2ccco2)ccc1OCCO`: the cytotoxicity at 10 µM came out at 3.35%. Take `c1coc(CN2CCc3nnc(COc4cncnc4)n3CC2)c1`: the cytotoxicity at 10 µM came out at 4.15%. On to `COCCNC(=O)[C@H]1C[C@@H]2CCN(c3ccccc3)C[C@H]2O1`, for which the cytotoxicity at 10 µM came to 2.78%. With `c1cnc(NCc2nnn3c2CN(CC2CC2)CCC3)nc1`, the cytotoxicity at 10 µM is -0.536%. Take `CS(=O)(=O)N1CCO[C@@H]2CN(Cc3ccc(F)cc3)CC[C@@H]2C1`: the cytotoxicity at 10 µM is 6.86%. The figure for `CC(C)c1nc(-c2cc(C(=O)N3CCN(C)CC3)c3ccccn23)cs1` is 5.77%. The figure for `Cc1nc(CN2CC[C@@H](OCC3CC3)[C@@H]2Cc2cccnc2)cs1` is -4.38%.

Regarding `O=C1[C@@H]2CCN(Cc3ccccn3)C[C@@H]2OCCN1c1ccccc1`, the cytotoxicity at 10 µM is -73.7%. Regarding `Cc1ccc(CC(=O)N2Cc3nccn3CC(CN(C)C)C2)cc1` (centres undefined), the cytotoxicity at 10 µM is -9.58%. Regarding `Cn1cc(CN2CC[C@@H]3[C@@H]2CCN3C(=O)c2cccc(F)c2)cn1`, the cytotoxicity at 10 µM was -66.4%.

For the molecule `N#Cc1ccc(C(=O)O)nc1C=Cc1cccc(Cl)c1`, the cytotoxicity at 10 µM turned out to be 13%.

Regarding `CC(C)=CCN1C[C@@H]2CC[C@H]1CN(C(=O)c1ccc3nc[nH]c3c1)C2`, the cytotoxicity at 10 µM is -1.31%.
